Each structure is given as a SMILES string. Activity calls are given as the source filed them. The calls are words filed in the database; no cut-off is given here.

Among the data in ChEMBL document CHEMBL4257465, “Strigolactones: a plant phytohormone as novel anti-inflammatory agents” (Medchemcomm, 2018) are Activity, viability and inhibition values, retold here.

The subject of series [1] is RAW264.7. Put plainly: Antiinflammatory activity in LPS-induced mouse RAW264.7 cells assessed as TNFalpha levels at 1.25 uM pretreated for 2 hrs followed by LPS stimulation and measured after 12 hrs by ELISA (reference value: 5313.7 +/- 420.9 pg/ml). The series is classed as functional. (In an ELISA, binding on a coated surface is turned into a signal by an enzyme label.)

In series [2] the test system is RAW264.7. Put plainly: Antiinflammatory activity in LPS-induced mouse RAW264.7 cells assessed as TNFalpha levels at 2.5 uM pretreated for 2 hrs followed by LPS stimulation and measured after 12 hrs by ELISA (reference value: 5313.7 +/- 420.9 pg/ml). Format: functional.
In series [3] the test system is RAW264.7. Put plainly: Antiinflammatory activity in LPS-induced mouse RAW264.7 cells assessed as TNFalpha levels at 5 uM pretreated for 2 hrs followed by LPS stimulation and measured after 12 hrs by ELISA (reference value: 5313.7 +/- 420.9 pg/ml). Format: functional. The procedure, abridged: (§1)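 RAW264.7 murine macrophages (DMEM, 10% serum, 37 °C, 5% CO2) seeded at 5 × 10^5 cells per well, pretreated 2 h with compound at 10, 5, 2.5 or 1.25 μM (DMSO 0.1% v/v), then LPS (E. coli 0127:B8) 100 ng mL−1 added. Supernatant TNF-α or IL-6 read by mouse ELISA kit after 6, 12 and 24 h. Mean ± SD, n = 3, three independent experiments.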

In series [4] the test system is RAW264.7. The series is described as follows: Antiinflammatory activity in LPS-induced mouse RAW264.7 cells assessed as TNFalpha levels at 5 uM pretreated for 2 hrs followed by LPS stimulation and measured after 6 hrs by ELISA (reference value: 4377.1 +/- 318.6 pg/ml). Format: functional. Put shortly:
as §1

Series [5] relates to RAW264.7. The series is described as follows: Antiinflammatory activity in LPS-induced mouse RAW264.7 cells assessed as TNFalpha levels at 10 uM pretreated for 2 hrs followed by LPS stimulation and measured after 6 hrs by ELISA (reference value: 4377.1 +/- 318.6 pg/ml). The series is classed as functional. Put shortly: as §1
Series [6] has as its system RAW264.7. Put plainly: Antiinflammatory activity in LPS-induced mouse RAW264.7 cells assessed as TNFalpha levels at 10 uM pretreated for 2 hrs followed by LPS stimulation and measured after 12 hrs by ELISA (reference value: 5313.7 +/- 420.9 pg/ml). Format: functional. The procedure, abridged:
as §1

Series [7] is described as follows: Cytotoxicity against mouse RAW264.7 cells assessed as cell viability at 10 uM after 48 hrs by MTT assay (reference value: 100%). The series is classed as cell-based. As to conditions: read-out: Activity. Put shortly: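 RAW264.7 cells seeded at 4 × 10^3 per well, cultured overnight, exposed to compound (DMSO 0.1% v/v) for 48 h. MTT 0.5 mg mL−1 added for 4 h at 37 °C, formazan dissolved in DMSO, OD570 read. Viability relative to medium-only cells set as 100%. Mean ± SD (n = 5), three independent experiments.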

Series [8] concerns RAW264.7. Put plainly: Antiinflammatory activity in LPS-induced mouse RAW264.7 cells assessed as TNFalpha levels at 10 uM pretreated for 2 hrs followed by LPS stimulation and measured after 24 hrs by ELISA (reference value: 9653.7 +/- 377.3 pg/ml). Format: functional. The procedure, abridged:
as §1

Series [9] concerns RAW264.7. Put plainly: Antiinflammatory activity in LPS-induced mouse RAW264.7 cells assessed as TNFalpha levels at 2.5 uM pretreated for 2 hrs followed by LPS stimulation and measured after 24 hrs by ELISA (reference value: 9653.7 +/- 377.3 pg/ml). The series is classed as functional. The procedure, abridged:
as §1

The test system of series [10] is Danio rerio. The series is described as follows: In-vivo antiinflammatory activity in 4 days post fertilized zebrafish larvae harboring coronilla-eGFP/Lyc-dsRed assessed as reduction in neutrophil recruitment to wounded tail at 5 to 20 uM measured after 3 to 6 hrs by fluorescence microscopic analysis. Format: functional, organism-based. Put shortly:
(§2)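 Double transgenic neutrophil/macrophage reporter larvae (Coronilla-eGFP/Lyc-dsRed), 4 dpf, tail-cut. […] Neutrophils and macrophages gathering at the wound imaged by fluorescence microscopy at 3 and 6 h. 6–8 larvae per group. Uncut larvae serve as blank, untreated cut larvae as control.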

The subject of series [11] is Danio rerio. The series is described as follows: In-vivo antiinflammatory activity in 4 days post fertilized zebrafish larvae harboring coronilla-eGFP/Lyc-dsRed assessed as reduction in macrophage recruitment to wounded tail at 5 to 20 uM measured after 3 to 6 hrs by fluorescence microscopic analysis. The series is classed as functional, organism-based. The procedure, abridged: as §2

For series [12], the target named is T1, NF-kappa-B inhibitor alpha (Mus musculus) (UniProt Q9Z1E3).
T1 sequence (whole entry): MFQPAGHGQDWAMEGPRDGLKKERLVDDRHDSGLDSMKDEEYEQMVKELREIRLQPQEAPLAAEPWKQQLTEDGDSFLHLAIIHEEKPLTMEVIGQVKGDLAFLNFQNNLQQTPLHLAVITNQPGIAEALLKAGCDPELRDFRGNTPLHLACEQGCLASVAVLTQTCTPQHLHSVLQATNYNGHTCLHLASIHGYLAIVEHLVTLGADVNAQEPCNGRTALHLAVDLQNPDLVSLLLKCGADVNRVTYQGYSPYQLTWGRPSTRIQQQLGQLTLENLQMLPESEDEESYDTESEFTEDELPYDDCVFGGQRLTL
Put plainly: Inhibition of LPS-induced IkappaBalpha phosphorylation in mouse RAW264.7 cells after 4 hrs by Western blot analysis. The series is classed as cell-based. The procedure, abridged: (§3)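 RAW264.7 cells at 2 × 10^6 per well given fresh medium with compound (10, 5, 2.5, 1.25 μM) plus LPS 500 ng mL−1 for 4 h. Lysed in IP buffer with 1 mM PMSF, protein by BCA. Run on 12.5% SDS-PAGE and blotted. Phospho and total ERK1/2 (Thr202/Tyr204), p38 (Thr180/Tyr182), IκBα (Ser32/36) and NF-κB p65 detected by ECL. Mean ± SD, n = 3.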
In general terms: Immunoblotting shows a protein as a band on a membrane.

For series [13], the target named is Mitogen-activated protein kinase 1 and 3 (ERK2 and ERK1) (Mus musculus) (UniProt P63085+Q63844). Put plainly: Inhibition of LPS-induced ERK1/2 phosphorylation in mouse RAW264.7 cells after 4 hrs by Western blot analysis. Format: cell-based. Put shortly:
as §3

Series [14] deals with MAP kinase p38 (Mus musculus) (UniProt P47811+O08911+Q9WUI1+Q9Z1B7). The series is described as follows: Inhibition of LPS-induced p38 MAPK phosphorylation in mouse RAW264.7 cells after 4 hrs by Western blot analysis. The series is classed as cell-based. The procedure, abridged: as §3
Series [15] has as its system RAW264.7. Put plainly: Antiinflammatory activity in LPS-induced mouse RAW264.7 cells assessed as IL-6 levels at 10 uM pretreated for 2 hrs followed by LPS stimulation and measured after 12 hrs by ELISA (reference value: 1394 +/- 62.6 pg/ml). The series is classed as functional. Put shortly:
as §1

Series [16] deals with RAW264.7. The series is described as follows: Antiinflammatory activity in LPS-induced mouse RAW264.7 cells assessed as IL-6 levels at 1.25 uM pretreated for 2 hrs followed by LPS stimulation and measured after 6 hrs by ELISA (reference value: 472.3 +/- 25.8 pg/ml). Format: functional. Put shortly: as §1
In series [17] the test system is RAW264.7. Put plainly: Antiinflammatory activity in LPS-induced mouse RAW264.7 cells assessed as IL-6 levels at 10 uM pretreated for 2 hrs followed by LPS stimulation and measured after 6 hrs by ELISA (reference value: 472.3 +/- 25.8 pg/ml). The series is classed as functional. The procedure, abridged:
as §1

The subject of series [18] is RAW264.7. Put plainly: Antiinflammatory activity in LPS-induced mouse RAW264.7 cells assessed as IL-6 levels at 2.5 uM pretreated for 2 hrs followed by LPS stimulation and measured after 24 hrs by ELISA (reference value: 1966.6 +/- 102.3 pg/ml). Format: functional. Put shortly:
as §1

Sequence of Mitogen-activated protein kinase 1 and 3 (ERK2 and ERK1) (Mus musculus) (P63085 whole entry, looked up): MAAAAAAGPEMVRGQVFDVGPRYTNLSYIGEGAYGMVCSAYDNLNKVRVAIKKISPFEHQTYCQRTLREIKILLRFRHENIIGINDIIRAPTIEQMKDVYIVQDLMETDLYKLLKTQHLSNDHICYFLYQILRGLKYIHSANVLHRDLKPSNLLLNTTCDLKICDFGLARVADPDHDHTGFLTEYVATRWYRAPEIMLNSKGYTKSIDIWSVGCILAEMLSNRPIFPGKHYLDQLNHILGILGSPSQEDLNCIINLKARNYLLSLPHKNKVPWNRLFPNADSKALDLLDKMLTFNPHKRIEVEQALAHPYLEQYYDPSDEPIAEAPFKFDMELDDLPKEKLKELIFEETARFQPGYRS
Sequence of Mitogen-activated protein kinase 1 and 3 (ERK2 and ERK1) (Mus musculus) (Q63844 whole entry, looked up): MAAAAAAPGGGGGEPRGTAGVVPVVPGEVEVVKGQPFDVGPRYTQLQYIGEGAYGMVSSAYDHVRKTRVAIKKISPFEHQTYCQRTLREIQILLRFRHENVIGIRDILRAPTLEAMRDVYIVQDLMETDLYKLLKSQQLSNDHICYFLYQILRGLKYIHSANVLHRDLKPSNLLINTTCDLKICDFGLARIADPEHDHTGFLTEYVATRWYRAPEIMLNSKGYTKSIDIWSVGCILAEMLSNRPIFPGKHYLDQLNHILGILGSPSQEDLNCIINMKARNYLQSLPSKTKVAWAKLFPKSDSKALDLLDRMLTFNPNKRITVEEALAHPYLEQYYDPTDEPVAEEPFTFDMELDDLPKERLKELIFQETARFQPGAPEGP

For `CC1=C[C@H](O/C=C2/C(=O)O[C@@H]3c4ccccc4C[C@H]23)OC1=O`, the Activity in the series with RAW264.7 [1] was 5303.7 pg/mL; in the series on RAW264.7 [2], 5186.9 pg/mL; with RAW264.7 [3], 5036.1 pg/mL; in the series with RAW264.7 [4] it was 4140.7 pg/mL; in the series with RAW264.7 [5] it was 3862.3 pg/mL; in the series with RAW264.7 [6], 4685.5 pg/mL. The Activity in the series on RAW264.7 [8] was found to be 8660.7 pg/mL; in the series with RAW264.7 [9] it was 9397.7 pg/mL; in the series on RAW264.7 [15], 869 pg/mL; in the series on RAW264.7 [16], 461.2 pg/mL; in the series with RAW264.7 [17], 302.3 pg/mL; in the series on RAW264.7 [18] it was 1729.3 pg/mL. Besides, the viability at 48 h, 10 µM in series [7] turned out to be 100%. Moreover, the outcome with Danio rerio [10] and in the series with Danio rerio [11] was Active. Further, the inhibition result in series [12], in series [13] and in series [14] was “Dose-dependent effect” each time.

As to `CC1=C[C@@H](O/C=C2/C(=O)O[C@H]3c4ccccc4C[C@@H]23)OC1=O`, the Activity in the series on RAW264.7 [1] was determined as 5319.6 pg/mL; in the series with RAW264.7 [2], 5212.4 pg/mL; with RAW264.7 [3], 5079.1 pg/mL; in the series on RAW264.7 [4], 4209.3 pg/mL; in the series on RAW264.7 [5], 3927.4 pg/mL; in the series on RAW264.7 [6], 4721.3 pg/mL. In addition, the Activity is 8796.7 pg/mL in the series with RAW264.7 [8]; 9444.5 pg/mL in the series with RAW264.7 [9]; 998.2 pg/mL with RAW264.7 [15]; 470.1 pg/mL in the series on RAW264.7 [16]; 340.6 pg/mL with RAW264.7 [17]; 1787.6 pg/mL in the series on RAW264.7 [18]. The viability at 48 h, 10 µM in series [7] came out at 99.2%. Besides, the outcome in the series with Danio rerio [10] and with Danio rerio [11] was Active. Also, the inhibition result in series [12], in [13] and in series [14] was “Dose-dependent effect” throughout.
